Assay results as given in ChEMBL document CHEMBL4145666, “In Search of Selectivity in Inhibition of ADAM10” (ACS Med Chem Lett, 2018).
pKi: −log10 of the molar value.

Key:
[1] = molecular target: Disintegrin and metalloproteinase domain-containing protein 17 (Homo sapiens, UniProt P78536); assay: Inhibition of recombinant human C-terminal His6-tagged ADAM17 (Arg215 to Asn671 residues) expressed in baculovirus infected Sf21 cells using Mca-PLAQAV-Dpa-RSSSR-NH2 as substrate by fluorescence spectrophotometric method
Sequence of Disintegrin and metalloproteinase domain-containing protein 17 (P78536 whole entry, the tested form may be a part): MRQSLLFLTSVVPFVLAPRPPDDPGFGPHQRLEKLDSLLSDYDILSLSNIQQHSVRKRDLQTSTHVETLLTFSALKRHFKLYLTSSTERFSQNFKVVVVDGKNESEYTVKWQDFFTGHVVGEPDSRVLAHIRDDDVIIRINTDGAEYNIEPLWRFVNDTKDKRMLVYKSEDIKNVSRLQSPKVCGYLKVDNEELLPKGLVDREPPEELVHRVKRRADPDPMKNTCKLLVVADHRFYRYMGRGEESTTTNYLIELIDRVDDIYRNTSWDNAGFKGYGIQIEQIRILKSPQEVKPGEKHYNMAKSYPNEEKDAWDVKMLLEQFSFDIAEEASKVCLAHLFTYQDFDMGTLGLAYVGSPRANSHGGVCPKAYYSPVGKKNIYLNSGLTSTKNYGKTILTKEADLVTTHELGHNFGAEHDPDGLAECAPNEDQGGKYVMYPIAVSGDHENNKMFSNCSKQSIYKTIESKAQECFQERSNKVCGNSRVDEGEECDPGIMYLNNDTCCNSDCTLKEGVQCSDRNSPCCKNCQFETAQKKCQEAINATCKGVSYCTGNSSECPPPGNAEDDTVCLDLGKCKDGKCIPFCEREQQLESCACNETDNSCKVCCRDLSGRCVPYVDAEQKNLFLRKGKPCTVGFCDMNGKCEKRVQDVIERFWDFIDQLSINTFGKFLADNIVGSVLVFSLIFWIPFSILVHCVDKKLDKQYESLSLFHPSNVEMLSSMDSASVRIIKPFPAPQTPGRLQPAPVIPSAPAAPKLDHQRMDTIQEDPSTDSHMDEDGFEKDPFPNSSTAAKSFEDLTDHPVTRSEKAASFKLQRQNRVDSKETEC
How it was run: (§1)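 Enzymes and their substrates were obtained as in earlier work, and inhibition was run by a previously reported protocol. Ki values were measured in triplicate.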

[2] = molecular target: Neutrophil collagenase (Homo sapiens, UniProt P22894); assay: Inhibition of recombinant human MMP8 catalytic domain (Phe99 to Gln269 residues) expressed in Escherichia coli using McaKPLGL-Dpa-AR-NH2 as substrate by fluorescence spectrophotometric method; how it was run: as §1
Sequence of Neutrophil collagenase (P22894 whole entry, the tested form may be a part): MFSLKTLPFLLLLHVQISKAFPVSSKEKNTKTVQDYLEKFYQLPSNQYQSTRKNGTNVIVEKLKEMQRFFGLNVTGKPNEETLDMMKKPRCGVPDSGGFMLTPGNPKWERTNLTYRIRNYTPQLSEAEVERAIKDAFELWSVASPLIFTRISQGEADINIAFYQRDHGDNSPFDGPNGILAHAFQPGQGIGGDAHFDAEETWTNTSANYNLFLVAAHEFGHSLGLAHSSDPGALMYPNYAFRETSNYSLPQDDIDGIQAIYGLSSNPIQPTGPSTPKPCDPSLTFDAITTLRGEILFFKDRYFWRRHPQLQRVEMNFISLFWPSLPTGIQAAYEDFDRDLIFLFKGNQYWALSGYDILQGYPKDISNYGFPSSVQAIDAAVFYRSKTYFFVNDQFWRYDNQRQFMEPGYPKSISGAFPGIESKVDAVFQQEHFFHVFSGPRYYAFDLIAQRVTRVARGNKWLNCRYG

[3] = molecular target: T1, Disintegrin and metalloproteinase domain-containing protein 10 (Homo sapiens) (UniProt O14672); assay: Inhibition of recombinant human C-terminal His10-tagged ADAM10 (Thr214 to Glu672 residues) expressed in baculovirus infected Sf21 cells at 10 uM using McaKPLGL-Dpa-AR-NH2 as substrate by fluorescence spectrophotometric method relative to control
T1 sequence (whole entry): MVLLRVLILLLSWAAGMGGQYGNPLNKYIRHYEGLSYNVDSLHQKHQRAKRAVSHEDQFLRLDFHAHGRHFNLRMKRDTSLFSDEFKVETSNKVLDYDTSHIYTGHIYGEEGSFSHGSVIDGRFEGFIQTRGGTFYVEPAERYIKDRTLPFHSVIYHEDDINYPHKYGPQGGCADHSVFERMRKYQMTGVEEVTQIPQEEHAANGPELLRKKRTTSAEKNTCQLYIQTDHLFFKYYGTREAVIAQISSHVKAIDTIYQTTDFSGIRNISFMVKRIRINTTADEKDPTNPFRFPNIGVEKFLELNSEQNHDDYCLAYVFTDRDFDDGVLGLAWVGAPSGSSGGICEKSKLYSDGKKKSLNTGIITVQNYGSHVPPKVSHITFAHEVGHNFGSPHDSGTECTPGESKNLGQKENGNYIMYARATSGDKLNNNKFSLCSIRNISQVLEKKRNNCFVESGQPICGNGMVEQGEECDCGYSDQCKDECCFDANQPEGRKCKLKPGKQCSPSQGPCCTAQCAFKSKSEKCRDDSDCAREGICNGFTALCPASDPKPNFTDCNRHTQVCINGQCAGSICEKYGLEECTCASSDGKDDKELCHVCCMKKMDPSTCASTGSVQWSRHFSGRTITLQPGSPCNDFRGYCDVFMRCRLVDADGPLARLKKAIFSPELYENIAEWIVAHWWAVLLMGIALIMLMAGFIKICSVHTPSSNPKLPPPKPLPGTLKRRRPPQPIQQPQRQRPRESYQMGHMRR
How it was run: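 Single inhibitor concentration of 10 μM, reported as percent inhibition. Enzymes and substrates as in earlier work, with inhibition run by a previously reported protocol.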

[4] = molecular target: Macrophage metalloelastase (Homo sapiens, UniProt P39900); assay: Inhibition of recombinant human MMP12 catalytic domain using Mca-PLGL-DpaAR-NH2 as substrate by fluorescence spectrophotometric method; how it was run: as §1
Sequence of Macrophage metalloelastase (P39900 whole entry, the tested form may be a part): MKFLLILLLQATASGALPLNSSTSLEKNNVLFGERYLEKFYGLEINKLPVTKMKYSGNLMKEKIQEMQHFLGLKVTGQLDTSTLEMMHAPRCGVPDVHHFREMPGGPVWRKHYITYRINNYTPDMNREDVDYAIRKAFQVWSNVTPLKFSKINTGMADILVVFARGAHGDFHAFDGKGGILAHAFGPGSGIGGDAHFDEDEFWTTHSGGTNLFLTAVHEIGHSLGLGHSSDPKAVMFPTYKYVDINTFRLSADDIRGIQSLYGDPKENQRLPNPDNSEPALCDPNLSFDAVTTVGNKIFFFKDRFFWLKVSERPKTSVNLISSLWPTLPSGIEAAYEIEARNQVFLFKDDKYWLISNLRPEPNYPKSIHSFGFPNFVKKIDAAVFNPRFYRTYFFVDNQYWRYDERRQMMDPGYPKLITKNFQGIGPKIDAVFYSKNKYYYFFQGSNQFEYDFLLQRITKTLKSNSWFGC

pKi [1]: 7.21
pKi [2]: 8.52
inhibition [3]: 3%
pKi [4]: 7.53
Compound: CN1CC2(CC2)C[C@H](C(=O)NO)[C@H]1C(=O)N1CCN(c2ccc(C(F)(F)F)cn2)CC1
